# Results reported in ChEMBL document CHEMBL1764951, “Synthesis of a new 4-aza-2,3-didehydropodophyllotoxin analogues as potent cytotoxic and antimitotic agents” (2011).
# Structures can show the parent of a compound that is named as a salt. Active and inactive are the calls of the source. The calls are words filed in the database; no cut-off is given here.
# Legend:
# MCF7 = assay: Cytotoxicity against human MCF7 cells after 48 hrs by sulforhodamine B based ELISA; assay type: functional; details: MCF7, 48 h
# Procedure, shortened: (§1)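 Lines were grown in DMEM with 10% FBS and 2 mM L-glutamine, plated at densities set by doubling time, and held 24 h at 37 °C, 5% CO2. Drugs were tested at 0.1, 1, 10 and 100 µM in triplicate wells for 48 h. Cells were fixed with cold TCA (10% final) for 60 min at 4 °C, stained 20 min with 0.4% SRB in 1% acetic acid, and eluted with 10 mM Tris base. A540 was read with a 690 nm reference. GI50 came from [(Ti−Tz)/(C−Tz)]×100 = 50; runs were repeated three times.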
# KB = assay: Cytotoxicity against human KB cells after 48 hrs by sulforhodamine B based ELISA; assay type: functional; procedure, shortened: as §1
# COLO 205 = assay: Cytotoxicity against human COLO205 cells after 48 hrs by sulforhodamine B based ELISA; assay type: functional; details: COLO 205, 48 h; procedure, shortened: as §1
# A2780 = assay: Cytotoxicity against human A2780 cells after 48 hrs by sulforhodamine B based ELISA; assay type: functional; details: A2780, 48 h; procedure, shortened: as §1
# A549 [1] = assay: Cytotoxicity against human A549 cells after 48 hrs by sulforhodamine B based ELISA; assay type: functional; details: A549, 48 h; procedure, shortened: as §1
# Tubulin (Homo sapiens) [2] = target: T1, Tubulin (Homo sapiens) (UniProt P68371+Q9H4B7+P0DPH7+P68366+Q13509+Q71U36+P04350+Q3ZCM7+P07437+P68363+Q9BQE3+Q6PEY2+Q13885+Q9BVA1+Q9BUF5); assay: Inhibition of tubulin polymerization in human A549 cells assessed as disrupted microtubule organization at 5 uM after 48 hrs by immunohistochemistry; assay type: cell-based
# Procedure, shortened: (§2)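 A-549 cells on glass coverslips were treated 48 h with compound at 5 µM or podophyllotoxin at 1 µM. They were fixed in 3% paraformaldehyde/0.02% glutaraldehyde in PBS, permeabilized in −20 °C methanol, and blocked 1 h in 1% BSA. Staining used a mouse monoclonal anti-tubulin antibody and an FITC-conjugated secondary. Microtubule network integrity was assessed by confocal microscopy.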
# Tubulin (Homo sapiens) [3] = target: T1, Tubulin (Homo sapiens); assay: Inhibition of tubulin polymerization in human A549 cells assessed as disrupted microtubule organization at 1 uM after 48 hrs by immunohistochemistry; assay type: cell-based; procedure, shortened: as §2
# A549 [4] = assay: Induction of apoptosis in human A549 cells assessed as activation of caspase 3 at 1 uM after 48 hrs by fluorimetric assay relative to control; assay type: functional
# Procedure, shortened: (§3)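 A-549 cells in 6-well plates at 60–80% confluence were given compound at 5 µM, with podophyllotoxin at 1 µM as the positive control. The methods give 24 h incubation; the legend gives 48 h. Cells were scraped, lysed by syringe in lysis buffer on ice 10–20 min, and spun at 13,200 rpm for 20 min at 4 °C. The supernatant was assayed fluorimetrically with an AMC-conjugated caspase-3 substrate. Values are the mean ± SD of two experiments, each in triplicate.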
# A549 [5] = assay: Cell cycle arrest in human A549 cells assessed as accumulation at S phase at 1 uM after 48 hrs using propidium iodide staining by flow cytometry (reference value: 5.2%); assay type: functional
# [6] = Inhibition of tubulin polymerization at 3 uM after 1 hr fluorescence analysis relative to control
# Procedure, shortened: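 The cell-free fluorescence kit assay used PEM buffer, 1 mM GTP and compound at 3 µM final. Polymerization was followed as reporter incorporation into microtubules, read at 460 nm emission for 1 h at 37 °C, with podophyllotoxin as the positive control. Percent inhibition was expressed relative to the untreated control.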
# A549 [7] = assay: Cell cycle arrest in human A549 cells assessed as accumulation at G1 phase at 1 uM after 48 hrs using propidium iodide staining by flow cytometry (reference value: 71.6%); assay type: functional
# A549 [8] = assay: Cell cycle arrest in human A549 cells assessed as accumulation at G2/M phase at 1 uM after 48 hrs using propidium iodide staining by flow cytometry (reference value: 23.1%); assay type: functional
# A549 [9] = assay: Cell cycle arrest in human A549 cells assessed as accumulation at G1 phase at 10 uM after 48 hrs using propidium iodide staining by flow cytometry (reference value: 71.6%); assay type: functional
# A549 [10] = assay: Induction of apoptosis in human A549 cells assessed as activation of caspase 3 at 5 uM after 48 hrs by fluorimetric assay relative to control; assay type: functional; procedure, shortened: as §3
# A549 [11] = assay: Cell cycle arrest in human A549 cells assessed as accumulation at S phase at 10 uM after 48 hrs using propidium iodide staining by flow cytometry (reference value: 5.2%); assay type: functional
# A549 [12] = assay: Cell cycle arrest in human A549 cells assessed as accumulation at G2/M phase at 10 uM after 48 hrs using propidium iodide staining by flow cytometry (reference value: 23.1%); assay type: functional
SMILES,GI50 (MCF7),GI50 (KB),GI50 (COLO 205),GI50 (A2780),GI50 (A549 [1]),also measured
COc1ccc(C2C3=C(COC3=O)Nc3ccc4nc(S)[nH]c4c32)cc1O (stereo not drawn),2.7 µM,,,,,
COc1cc(C2C3=C(COC3=O)Nc3ccc4cc(C)[nH]c4c32)cc(OC)c1OC (stereo not drawn),,2 µM,,,,
COc1ccc(C2C3=C(COC3=O)Nc3ccc4cc[nH]c4c32)cc1O (stereo not drawn),2.9 µM,2.2 µM,0.19 µM,2.7 µM,2.3 µM,
COc1cc(C2C3=C(COC3=O)Nc3ccc4nn[nH]c4c32)cc(OC)c1OC (stereo not drawn),,2.9 µM,,,,
COc1ccc(C2C3=C(COC3=O)Nc3ccc4cc(C)[nH]c4c32)c(F)c1 (stereo not drawn),< 0.1 µM,2.2 µM,2.7 µM,2.3 µM,,
COc1cc([C@@H]2c3cc4c(cc3[C@H](O)[C@H]3COC(=O)[C@H]23)OCO4)cc(OC)c1OC [PODOFILOX],,,,,,inhibition (Tubulin (Homo sapiens) [2]): Active; inhibition (Tubulin (Homo sapiens) [3]): Active; fold change (FC) (A549 [4]): 4; Activity (A549 [5]): 7.1%; inhibition [6]: 80.7%; Activity (A549 [7]): 31.4%; Activity (A549 [8]): 61.5%
COc1ccc(C2C3=C(COC3=O)Nc3onc(-c4ccc(Cl)cc4)c32)cc1O (stereo not drawn),,2.7 µM,,,,
COc1cc(C2C3=C(COC3=O)Nc3ccc4cc(C)[nH]c4c32)ccc1F (stereo not drawn),2.6 µM,,,2.4 µM,2.1 µM,inhibition (Tubulin (Homo sapiens) [2]): Active; Activity (A549 [9]): 35.4%; inhibition (Tubulin (Homo sapiens) [3]): Active; fold change (FC) (A549 [10]): 2; Activity (A549 [11]): 8.8%; Activity (A549 [12]): 55.6%; inhibition [6]: 45.3%
COc1cc(C2C3=C(COC3=O)Nc3c2cc(OC)c(OC)c3OC)ccc1O (stereo not drawn),2.9 µM,,,,,
COc1ccc(C2C3=C(COC3=O)Nc3ccc4cn[nH]c4c32)cc1O (stereo not drawn),,,2.6 µM,,,
COc1cc(C2C3=C(COC3=O)Nc3ccc4cc[nH]c4c32)ccc1F (stereo not drawn),2.1 µM,0.17 µM,,2.3 µM,2.2 µM,
COc1nc2c(c(OC)n1)C(c1cc(OC)c(OC)c(OC)c1)C1=C(COC1=O)N2 (stereo not drawn),2.4 µM,0.17 µM,0.16 µM,,2.1 µM,inhibition (Tubulin (Homo sapiens) [2]): Active; Activity (A549 [9]): 38.9%; inhibition (Tubulin (Homo sapiens) [3]): Active; fold change (FC) (A549 [10]): 2; Activity (A549 [11]): 12.7%; Activity (A549 [12]): 48.2%; inhibition [6]: 63.7%
COc1cc(C2C3=C(COC3=O)Nc3ccc4cc[nH]c4c32)ccc1O (stereo not drawn),2.3 µM,,2.5 µM,,,
COc1cc(C2C3=C(COC3=O)Nc3ccc4cc[nH]c4c32)cc(OC)c1OC (stereo not drawn),,2 µM,2.3 µM,2.7 µM,2.4 µM,
COc1cc(C2C3=C(COC3=O)Nc3ccc4cn[nH]c4c32)ccc1O (stereo not drawn),2 µM,,2 µM,,,
COc1ccc(C2C3=C(COC3=O)Nc3ccc4nn[nH]c4c32)c(F)c1 (stereo not drawn),< 0.1 µM,,,,,
COc1nc2c(c(OC)n1)C(c1ccc(F)c(OC)c1)C1=C(COC1=O)N2 (stereo not drawn),,2.2 µM,,,2.6 µM,
COc1cc(C2C3=C(COC3=O)Nc3ccc4ncsc4c32)cc(OC)c1OC (stereo not drawn),,2.1 µM,2.5 µM,2.3 µM,2.4 µM,inhibition (Tubulin (Homo sapiens) [2]): Active; Activity (A549 [9]): 42.4%; inhibition (Tubulin (Homo sapiens) [3]): Active; fold change (FC) (A549 [10]): 2; Activity (A549 [11]): 4.4%; Activity (A549 [12]): 53.1%; inhibition [6]: 49.4%
COc1cc(C2C3=C(COC3=O)Nc3ccc4cn[nH]c4c32)ccc1F (stereo not drawn),2.7 µM,,,,2.3 µM,
COc1cc(C2C3=C(COC3=O)Nc3ccc4nc(C)sc4c32)ccc1[N+](=O)[O-] (stereo not drawn),0.15 µM,,,,,
COc1ccc(C2C3=C(COC3=O)Nc3ccc4cc[nH]c4c32)cc1[N+](=O)[O-] (stereo not drawn),,,2.4 µM,,,
COc1cccc2c1C(=O)c1c(O)c3c(c(O)c1C2=O)C[C@@](O)(C(=O)CO)C[C@@H]3O[C@H]1C[C@H](N)[C@H](O)[C@H](C)O1 [DOXORUBICIN HYDROCHLORIDE],0.13 µM,0.13 µM,< 0.1 µM,< 0.1 µM,< 0.1 µM,
COc1cc([C@@H]2c3cc4c(cc3[C@@H](O[C@@H]3O[C@@H]5CO[C@@H](C)O[C@H]5[C@H](O)[C@H]3O)[C@H]3COC(=O)[C@H]23)OCO4)cc(OC)c1O [ETOPOSIDE],2.1 µM,0.3 µM,0.13 µM,1.3 µM,3.08 µM,
